According to ChEMBL document CHEMBL1138380, “4-Aminopyrimidines as novel HIV-1 inhibitors” (Bioorg Med Chem Lett, 2007):

Legend:
[1] = tested on: Human immunodeficiency virus; assay: Antiviral activity against HIV in HEK293T cells after 48 hrs; type: functional, organism-based; conditions: Human immunodeficiency virus 1, HEK-293T
In short: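 HEK 293T cells grown in DMEM with 10% FBS and Pen/Strep/glutamine, seeded at 700 cells/well in 1536-well format, then cultured 24 h at 37 °C under 5% CO2. Compounds serially diluted in DMSO were added and incubated 1 h at 37 °C. Cells were then infected with HIV reporter virus at MOI ~1.0 and cultured 48 h at 37 °C. Read-out was luciferase activity.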

[2] = Cytotoxicity against HEK293T cells after 48 hrs; type: cell-based, HEK-293T; conditions: human
In short: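 293T cells seeded at 700 cells/well in 1536-well format and cultured 24 h at 37 °C under 5% CO2. Compounds serially diluted in DMSO were added. After culture, viability was read by Alamar Blue diluted 1:1 in DMEM, incubated 4 h at room temperature, with fluorescence intensity measured.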

| EC50 [1] [nM] | Structure (SMILES) | CC50 at 48 h [2] [nM] |
| --- | --- | --- |
| 341 | CCc1ncnc(NC(CC)c2ccc(N(C)C)cc2)c1Cl (stereo not drawn) | > 10000 |
| 778 | CCc1ncnc(NC(C)c2cc3c(cc2O)CCCC3)c1Cl (stereo not drawn) | > 10000 |
| 35 | CCc1ncnc(NC(C)c2ccc3c(c2)N(C(C)=O)CCO3)c1Cl (stereo not drawn) | > 10000 |
| 816 | CCc1ncnc(NC(C)c2sc3ccccc3c2C)c1Cl (stereo not drawn) | > 10000 |
| 1190 | CCc1ncnc(NC(C)c2ccc(NC(C)=O)cc2)c1Cl (stereo not drawn) | > 10000 |
| 42 | CCc1ncnc(NC(C)c2ccc3ccccc3n2)c1Cl (stereo not drawn) | > 10000 |
| 139 | CCc1ncnc(NC(C)c2ccc3ccccc3c2)c1Cl (stereo not drawn) | > 10000 |
| 3020 | CCc1ncnc(NC(C)c2ccc(NC(=O)N(C)CCOCCN(C)C(C)=O)cc2)c1Cl (stereo not drawn) | > 10000 |
| 3 | CCc1ncnc(NC(CC)c2ccc(Oc3ccc(F)cc3)cc2)c1Br (stereo not drawn) | > 10000 |
| 331 | CCc1ncnc(NCc2ccc(C(C)(C)C)cc2)c1Cl | > 10000 |
| 353 | CCc1ncnc(NC(C)c2ccc3c(c2)N=C(NCCO)CO3)c1Cl (stereo not drawn) | > 10000 |
| 4890 | CCc1ncnc(NC(C)c2ccc(NC(=O)N(C)CCCN(C)C(C)=O)cc2)c1Cl (stereo not drawn) | > 10000 |
| 15 | CCC(Nc1nc(C)nc(Cl)c1N)c1ccc(Oc2ccc(F)cc2)cc1 (stereo not drawn) | > 10000 |
| 96 | CCCc1cc(NC(CC)c2ccc(Oc3ccc(F)cc3)cc2)ncn1 (stereo not drawn) | > 10000 |
| 170 | CCc1ncnc(NC(C)c2ccc3c(c2)CCCC3)c1Cl (stereo not drawn) | > 10000 |
| 16 | CCc1ncnc(NC(C)c2ccc(C(C)(C)C)cc2)c1Cl (stereo not drawn) | > 10000 |
| 691 | CCc1ncnc(NC(C)c2cc3cccc(OC)c3o2)c1Cl (stereo not drawn) | > 10000 |
| 2660 | CCc1ncnc(NC(CC)c2ccc([N+](=O)[O-])cc2)c1Cl (stereo not drawn) | > 10000 |
| 48 | CCc1ncnc(NC(CC)c2ccc(Oc3ncnc4ccccc34)cc2)c1Cl (stereo not drawn) | > 10000 |
| 28 | CCc1ncnc(NC(CC)c2ccc(C(C)(C)C)cc2)c1Cl (stereo not drawn) | > 10000 |
| 95 | CCc1ncnc(NC(C)c2cccc3ccccc23)c1Cl (stereo not drawn) | > 10000 |
| 18 | CCc1nc(C)nc(NC(CC)c2ccc(Oc3ccc(F)cc3)cc2)c1Br (stereo not drawn) | > 10000 |
| 31 | CCC(Nc1cc(COC)ncn1)c1ccc(Oc2ccc(F)cc2)cc1 (stereo not drawn) | > 10000 |
| 324 | CCC(Nc1cc(C)ncn1)c1ccc(Oc2ccc(F)cc2)cc1 (stereo not drawn) | > 10000 |
| 17 | CCc1ncnc(NC(CC)c2ccc(-c3ccccc3)cc2)c1Cl (stereo not drawn) | > 10000 |
| 622 | CCc1ncnc(NC(C)c2ccc(NC(=O)CCCC[C@@H]3SC[C@@H]4NC(=O)N[C@@H]43)cc2)c1Cl (stereo partly drawn) | > 10000 |
| 0.5 | O=C1Nc2ccc(Cl)cc2C(C#CC2CC2)(C(F)(F)F)O1 (single isomer, unassigned) [EFAVIRENZ] | 10000 |
| 29 | CCc1ncnc(NC(C)c2ccc3c(c2)NCCO3)c1Cl (stereo not drawn) | > 10000 |
| 760 | CCCc1ncnc(NC(CC)c2ccc(Oc3ccc(F)cc3)cc2)c1Br (stereo not drawn) | > 10000 |

| Structure (SMILES) | EC50 [1] [nM] | CC50 at 48 h [2] [nM] |
| --- | --- | --- |
| CCc1ncnc(N(C)C(C)c2ccc(OC(=O)N(C)CCOCCN(C)C(C)=O)cc2)c1Cl (stereo not drawn) | > 10000 | > 10000 |
| CCc1ncnc(N(C)C(C)c2ccc(OC(=O)N(C)C)cc2)c1Cl (stereo not drawn) | > 10000 | > 10000 |
| CCc1ncnc(NC(C)c2ccc(OC(=O)N(C)CCCN(C)C(C)=O)cc2)c1Cl (stereo not drawn) | 327 | > 10000 |
| CCc1ncnc(NC(C)c2ccc(OC(=O)NCCCOCCCNC(C)=O)cc2)c1Cl (stereo not drawn) | 5 | > 10000 |
| CCc1ncnc(NC(C)c2ccc(OC(=O)NCCOCCOCCOCCNC(C)=O)cc2)c1Cl (stereo not drawn) | 190 | > 10000 |
| CCc1ncnc(NC(C)c2ccc(OC(=O)NCCOCCNC(C)=O)cc2)c1Cl (stereo not drawn) | 5 | > 10000 |
| Cc1ccnc2c1NC(=O)c1cccnc1N2C1CC1 [NEVIRAPINE] | 50 | > 10000 |
| CCc1ncnc(NC(C)c2ccc(OC(=O)N(C)C)cc2)c1Cl (stereo not drawn) | 4 | > 10000 |
| CCc1ncnc(NC(C)c2ccc(OC(=O)N(C)CCOCCN(C)C(C)=O)cc2)c1Cl (stereo not drawn) | 4 | > 10000 |
| CCc1ncnc(NC(C)c2ccc(OC(=O)NCCCNC(C)=O)cc2)c1Cl (stereo not drawn) | 190 | > 10000 |
